Measurements taken from ChEMBL document CHEMBL1687824, “Overexpression of patA and patB, which encode ABC transporters, is associated with fluoroquinolone resistance in clinical isolates of Streptococcus pneumoniae” (2011).
In brackets after ≈: the same amount, converted by molar mass.

How the values were obtained:
Format in all cases: functional
Streptococcus pneumoniae [1] = experiment: Antibacterial activity against wild type Streptococcus pneumoniae R6 by standardized agar doubling dilution method
Procedure, shortened: (§1)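 MIC by agar doubling dilution following BSAC guidelines. Strains grown in brain heart infusion broth 24 h at 37°C in 5% CO2. Where an efflux pump inhibitor applies, MIC redetermined with reserpine at 20 μg/ml or sodium orthovanadate at 50 μM. Synergy taken as a fall in MIC of ≥2 dilutions with inhibitor present. Dye resistance defined relative to R6 (both dyes ≥2 dilutions higher).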

Streptococcus pneumoniae [2] = experiment: Antibacterial activity against wild type Streptococcus pneumoniae M3 NCTC 7466 type 2 by standardized agar doubling dilution method; procedure, shortened: as §1
Streptococcus pneumoniae [3] = experiment: Antibacterial activity against fluoroquinolone-resistant Streptococcus pneumoniae by standardized agar doubling dilution method; procedure, shortened: as §1
Streptococcus pneumoniae [4] = experiment: Antibacterial activity against fluoroquinolone, dye-susceptible Streptococcus pneumoniae by standardized agar doubling dilution method; procedure, shortened: as §1
Streptococcus pneumoniae [5] = experiment: Antibacterial activity against wild type Streptococcus pneumoniae M4 NCTC 7465 type 1 by standardized agar doubling dilution method; procedure, shortened: as §1
Streptococcus pneumoniae [6] = experiment: Antibacterial activity against fluoroquinolone-resistant Streptococcus pneumoniae by standardized agar doubling dilution method in presence of 20 ug/ml reserpine efflux pump inhibitor; procedure, shortened: as §1
Streptococcus pneumoniae [7] = experiment: Antibacterial activity against fluoroquinolone, dye-susceptible Streptococcus pneumoniae by standardized agar doubling dilution method in presence of 20 ug/ml reserpine efflux pump inhibitor; procedure, shortened: as §1
Streptococcus pneumoniae [8] = experiment: Antibacterial activity against wild type Streptococcus pneumoniae R6 by standardized agar doubling dilution method in presence of 20 ug/ml reserpine efflux pump inhibitor; procedure, shortened: as §1
Streptococcus pneumoniae [9] = experiment: Antibacterial activity against wild type Streptococcus pneumoniae M4 NCTC 7465 type 1 by standardized agar doubling dilution method in presence of 20 ug/ml reserpine efflux pump inhibitor; procedure, shortened: as §1
Streptococcus pneumoniae [10] = experiment: Antibacterial activity against dye-resistant Streptococcus pneumoniae by standardized agar doubling dilution method; procedure, shortened: as §1
Streptococcus pneumoniae [11] = experiment: Antibacterial activity against fluoroquinolone, dye-resistant Streptococcus pneumoniae by standardized agar doubling dilution method; procedure, shortened: as §1
Streptococcus pneumoniae [12] = experiment: Antibacterial activity against wild type Streptococcus pneumoniae M3 NCTC 7466 type 2 by standardized agar doubling dilution method in presence of 20 ug/ml reserpine efflux pump inhibitor; procedure, shortened: as §1
Streptococcus pneumoniae [13] = experiment: Antibacterial activity against dye-resistant Streptococcus pneumoniae by standardized agar doubling dilution method in presence of 20 ug/ml reserpine efflux pump inhibitor; procedure, shortened: as §1
Streptococcus pneumoniae [14] = experiment: Antibacterial activity against fluoroquinolone, dye-resistant Streptococcus pneumoniae by standardized agar doubling dilution method in presence of 20 ug/ml reserpine efflux pump inhibitor; procedure, shortened: as §1

SMILES: CCn1cc(C(=O)O)c(=O)c2cc(F)c(N3CCNCC3)cc21 [NORFLOXACIN]
- MIC (Streptococcus pneumoniae [1]): 4 mg/L (≈ 12.5 µM)
- MIC (Streptococcus pneumoniae [2]): 4 mg/L (≈ 12.5 µM)
- MIC90 (Streptococcus pneumoniae [3]): 32 mg/L (≈ 100 µM)
- MIC90 (Streptococcus pneumoniae [4]): 4 mg/L (≈ 12.5 µM)
- MIC (Streptococcus pneumoniae [5]): 8 mg/L (≈ 25.1 µM)
- MIC90 (Streptococcus pneumoniae [6]): 8 mg/L
- MIC (Streptococcus pneumoniae [7]): 1 mg/L
- MIC90 (Streptococcus pneumoniae [7]): 1 mg/L
- MIC (Streptococcus pneumoniae [8]): 2 mg/L
- MIC (Streptococcus pneumoniae [9]): 4 mg/L
- MIC (Streptococcus pneumoniae [10]): 4 mg/L (≈ 12.5 µM)
- MIC90 (Streptococcus pneumoniae [10]): 4 mg/L (≈ 12.5 µM)
- MIC90 (Streptococcus pneumoniae [11]): 32 mg/L (≈ 100 µM)
- MIC (Streptococcus pneumoniae [12]): 2 mg/L
- MIC (Streptococcus pneumoniae [13]): 1 mg/L
- MIC90 (Streptococcus pneumoniae [13]): 1 mg/L
- MIC90 (Streptococcus pneumoniae [14]): 8 mg/L
